≈ marks a conversion by molar mass, not a printed value. Calls of active or inactive are those of the source. Where a SMILES comes first, the peptide text is derived from it. [ ]: non-standard residue; d: D form. NFurfurylGly = O=C(O)CNCc1ccco1; Gly(N(CH2)3NH2) = NCCCNCC(=O)O; Nphe = O=C(O)CNCc1ccccc1
Key:
[1] = Antifungal activity against Cryptococcus neoformans serotype A H99S assessed as inhibition of colony growth measured after 72 hrs by PrestoBlue staining based broth dilution method; format: functional; details: for MIC: Cryptococcus neoformans var. grubii H99S
Outline: (§1)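 Standard broth dilution of the synthesized, HPLC-purified peptoid against C. neoformans in a triplicate-sample format with 72 h incubation; MIC is the lowest concentration that inhibits growth.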

Mus musculus = species: Mus musculus; test: Cytotoxicity against mouse NIH/3T3 cells at 6.3 ug/ml measured after 48 hrs by MTT assay; format: toxicity, cell-based; details: nih3t3, 48 h
Outline: (§2)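 Cells were exposed to peptoid across 800 to 3.1 μg/mL. IC50 is defined as the concentration giving 50% growth inhibition. Cytotoxicity was also scored at 6.3 μg/mL within this range.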

[2] = Cytotoxicity against human HepG2 cells at 6.3 ug/ml measured after 48 hrs by MTT assay; format: toxicity, cell-based; details: hepg2, 48 h; outline: as §2
Cryptococcus neoformans [3] = test: Fungicidal activity against Cryptococcus neoformans serotype A H99S at =>6.3 ug/mL measured after 72 hrs by broth dilution method; format: functional; details: Cryptococcus neoformans var. grubii H99S
Outline: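 Broth MIC assay over a range of peptoid concentrations with 72 h incubation. Triplicate wells are pooled, washed with PBS to remove drug and spotted onto YPD agar. Fungicidal activity means no colony regrowth; recovery of colonies means fungistatic only.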

[4] = Antifungal activity against Cryptococcus neoformans serotype D ATCC 24067 after 72 hrs by PrestoBlue staining based broth dilution method; format: functional, Cryptococcus deneoformans; outline: as §1
Cryptococcus neoformans [5] = test: Antifungal activity against Cryptococcus neoformans serotype A clinical isolate B18 after 72 hrs by PrestoBlue staining based broth dilution method; format: functional; details: isolate B18, 72 h
Outline: (§3)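 Standard broth dilution MIC assay run in triplicate samples with 72 h incubation. The MIC is the lowest concentration inhibiting growth. An IC50 (50% inhibitory concentration) is also derived from the same assay.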

Cryptococcus neoformans [6] = test: Antifungal activity against Cryptococcus neoformans serotype A clinical isolate B24 after 72 hrs by PrestoBlue staining based broth dilution method; format: functional; details: isolate B24, 72 h; outline: as §3
[7] = Antifungal activity against Cryptococcus neoformans serotype D clinical isolate AD 12-27 after 72 hrs by PrestoBlue staining based broth dilution method; format: functional, Cryptococcus deneoformans; outline: as §3
[8] = Antifungal activity against Cryptococcus neoformans serotype D clinical isolate AD 12-30 after 72 hrs by PrestoBlue staining based broth dilution method; format: functional, Cryptococcus deneoformans; outline: as §3
[9] = Cytotoxicity against mouse NIH/3T3 cells measured after 48 hrs by MTT assay; format: toxicity, NIH3T3; outline: as §2
[10] = Cytotoxicity against human HepG2 cells measured after 48 hrs by MTT assay; format: toxicity, cell-based; outline: as §2
[11] = Cytotoxicity against human HPL1A cells measured after 48 hrs by MTT assay; format: toxicity, cell-based; outline: as §2
[12] = Cytotoxicity against human erythrocytes assessed as hemolysis measured after 1 hr by spectrophotometric method; format: toxicity, cell-based; details: erythrocyte
Outline: (§4)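 Human erythrocytes were exposed to peptoid across 800 to 3.1 μg/mL. HC10 is defined as the concentration lysing 10% of erythrocytes. Lysis was also scored at 6.3 μg/mL.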

[13] = Selectivity index, ratio of IC50 for mouse NIH/3T3 cells to MIC for Cryptococcus neoformans serotype A H99S
Outline: (§5)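 Mammalian toxicity tested at 800 to 3.1 μg/mL. IC50 (50% growth inhibition) was measured in NIH/3T3, HepG2 and HPL1A cells, and HC10 (10% lysis) in human erythrocytes. Each value was divided by the broth-dilution MIC against H99S.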

[14] = Selectivity index, ratio of IC50 for human HepG2 cells to MIC for Cryptococcus neoformans serotype A H99S; outline: as §5
[15] = Selectivity index, ratio of IC50 for human HPL1A cells to MIC for Cryptococcus neoformans serotype A H99S; outline: as §5
[16] = Selectivity index, ratio of HC10 for human erythrocytes to MIC for Cryptococcus neoformans serotype A H99S; outline: as §5
[17] = Metabolic stability in human serum assessed as compound degradation at 0.1 mg/mL measured after 48 hrs by RP-HPLC analysis; format: ADME
[18] = Cytotoxicity against human HPL1A cells at 6.3 ug/ml measured after 48 hrs by MTT assay; format: toxicity, cell-based; outline: as §2
[19] = Hemolytic activity against human erythrocytes at 6.3 ug/ml measured after 1 hr by spectrophotometric method; format: cell-based; details: erythrocyte; outline: as §4

## NCCCN(CC(=O)N(CC(=O)N(CC(N)=O)Cc1ccco1)Cc1ccccc1)C(=O)CN(Cc1ccccc1)C(=O)CNCc1ccccc1 (H-[Nphe][Nphe][Gly(N(CH2)3NH2)][Nphe][NFurfurylGly]-NH2)
[1]
  MIC: > 200 µg/mL

## CCCCCCCCCCCCCNCC(=O)N(CCCCN)CC(=O)N(CC(N)=O)Cc1ccco1
[1]
  IC50: 0.68 µg/mL (≈ 1.3 µM)
  MIC: 6.3 µg/mL (≈ 12.1 µM)
Mus musculus
  Activity: Non-Toxic
[2]
  Activity: Non-Toxic
Cryptococcus neoformans [3]
  Activity: Active
[4]
  IC50: 3.9 µg/mL (≈ 7.47 µM)
[4]; Cryptococcus deneoformans
  MIC: 6.3 µg/mL (≈ 12.1 µM)
Cryptococcus neoformans [5]
  IC50: 12.2 µg/mL (≈ 23.4 µM)
  MIC: 25 µg/mL (≈ 47.9 µM)
Cryptococcus neoformans [6]
  IC50: 10.7 µg/mL (≈ 20.5 µM)
  MIC: 12.5 µg/mL (≈ 24 µM)
[7]
  IC50: 4 µg/mL (≈ 7.67 µM)
[7]; Cryptococcus deneoformans
  MIC: 25 µg/mL (≈ 47.9 µM)
[8]
  IC50: 6.9 µg/mL (≈ 13.2 µM)
[8]; Cryptococcus deneoformans
  MIC: 25 µg/mL (≈ 47.9 µM)
[9]
  IC50 at 48 h: 48.6 to 50.3 µg/mL (≈ 93.1 to 96.4 µM)
[10]
  IC50 at 48 h: 43.6 to 56.2 µg/mL (≈ 83.6 to 108 µM)
[11]
  IC50 at 48 h: 36.3 µg/mL (≈ 69.6 µM)
[12]
  HC10: 68.7 µg/mL
[13]
  Selectivity Index: 8
[14]
  Selectivity Index: 9
[15]
  Selectivity Index: 6
[16]
  Selectivity Index: 11
[17]
  Stability: Stable
[18]
  Activity: Non-Toxic
[19]
  Activity: Non-Toxic

Reference: ChEMBL document CHEMBL3864187, “Discovery and Characterization of a Peptoid with Antifungal Activity against Cryptococcus neoformans” (ACS Med Chem Lett, 2016)
